Test results from ChEMBL document CHEMBL2034851, “Synthesis and antiviral evaluation of C5-substituted-(1,3-diyne)-2'-deoxyuridines” (Eur J Med Chem, 2012).

Key:
[1] = test system: Human alphaherpesvirus 3; assay: Antiviral activity against thymidine kinase-deficient Varicella-zoster virus 07/1 infected in HEL cells assessed as reduction in virus-induced cytopathicity; type: functional, organism-based; conditions: Human alphaherpesvirus 3, 07/1, HEL
Method in brief: (§1)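 Confluent HEL cell monolayers in 96-well plates were inoculated with 100 CCID50 or 20 PFU of virus and left 1–2 h for adsorption. Residual virus was removed and cells were incubated with serial compound dilutions. Read-out was taken once cytopathicity was complete in untreated infected controls. EC50 is the concentration giving 50% reduction of virus-induced cytopathicity or plaque formation.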

[2] = test system: Human alphaherpesvirus 3; assay: Antiviral activity against thymidine kinase-positive Varicella-zoster virus YS infected in HEL cells assessed as reduction in virus-induced cytopathicity; type: functional, organism-based; conditions: Human alphaherpesvirus 3, YS; method in brief: as §1
[3] = Cytostatic against human HEL cells assessed as reduction in cell growth after 3 days by coulter counter; type: cell-based
Method in brief: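 HEL cells were seeded at 5 × 10³ cells/well and grown for 24 h. Medium with varying compound concentrations was then added and plates were incubated 3 days at 37 °C. Cells were counted with a Coulter counter. CC50 is the concentration reducing cell proliferation by 50% versus untreated controls.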

[4] = test system: Human betaherpesvirus 5; assay: Antiviral activity against Human cytomegalovirus Davis infected in HEL cells assessed as reduction in virus-induced cytopathicity; type: functional, organism-based; conditions: Human betaherpesvirus 5, Davis
Method in brief: (§2)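 Confluent HEL cell monolayers in microtiter plates were inoculated with 100 CCID50 of virus or 20 PFU. After 1–2 h adsorption, residual virus was removed. Cultures were then incubated with graded compound concentrations. Cytopathicity was read once it was complete in untreated infected controls. EC50 is the concentration giving 50% reduction of virus-induced cytopathicity or plaque formation.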

[5] = Cytotoxicity against human HEL cells assessed as change in cell morphology by microscopic analysis; type: cell-based
Method in brief: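 MCC is the compound concentration producing a microscopically visible change in cell morphology, scored on the cell cultures used for the antiviral tests.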

[6] = Lipophilicity, log P of the compound; type: physicochemical; conditions: octanol/water
[7] = test system: Human betaherpesvirus 5; assay: Antiviral activity against Human cytomegalovirus AD169 infected in HEL cells assessed as reduction in virus-induced cytopathicity; type: functional, organism-based; conditions: Human betaherpesvirus 5, AD169, HEL; method in brief: as §2
[8] = test system: Human alphaherpesvirus 3; assay: Antiviral activity against thymidine kinase-positive Varicella-zoster virus OKA infected in HEL cells assessed as reduction in virus-induced cytopathicity; type: functional, cell-based; conditions: Human alphaherpesvirus 3, strain Oka vaccine
Method in brief: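 Confluent HEL cell monolayers in 96-well plates were inoculated with 100 CCID50 or 20 PFU of virus and left 1–2 h for adsorption. Residual virus was removed and cells were incubated with serial compound dilutions. Read-out was taken once cytopathicity was complete in untreated infected controls.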

[9] = test system: Human alphaherpesvirus 1; assay: Antiviral activity against thymidine kinase-deficient Herpes simplex virus 1 infected in HEL cells assessed as reduction in viral plaque formation; type: functional, organism-based; conditions: Human alphaherpesvirus 1, HEL; method in brief: as §2
[10] = test system: Vaccinia virus; assay: Antiviral activity against Vaccinia virus infected in HEL cells assessed as reduction in viral plaque formation; type: functional, organism-based; conditions: Orthopoxvirus vaccinia; method in brief: as §1
[11] = test system: Human alphaherpesvirus 2; assay: Antiviral activity against Herpes simplex virus 2 G infected in HEL cells assessed as reduction in viral plaque formation; type: functional, organism-based; conditions: Human alphaherpesvirus 2, strain G; method in brief: as §2
[12] = test system: Human alphaherpesvirus 1; assay: Antiviral activity against Herpes simplex virus 1 KOS infected in HEL cells assessed as reduction in viral plaque formation; type: functional, organism-based; conditions: Human alphaherpesvirus 1, KOS; method in brief: as §2

| Structure (SMILES) | EC50 [1] | EC50 [2] | CC50 at 72 h [3] | EC50 [4] | MCC [5] | logP [6] | EC50 [7] | EC50 [8] | EC50 [9] | EC50 [10] | EC50 [11] | EC50 [12] |
| --- | --- | --- | --- | --- | --- | --- | --- | --- | --- | --- | --- | --- |
| O=c1[nH]c(=O)n([C@H]2C[C@H](O)[C@@H](CO)O2)cc1C#CC#Cc1ccccc1 | > 20 µM | > 20 µM | 100 µM | > 20 µM | 100 µM | 0.96 | > 20 µM | > 20 µM |  |  |  |  |
| CCCc1ccc(C#CC#Cc2cn([C@H]3C[C@H](O)[C@@H](CO)O3)c(=O)[nH]c2=O)cc1 | 14 µM | 2.77 µM | 52 µM | > 20 µM | 100 µM | 2.36 | > 20 µM | 3.7 µM |  |  |  |  |
| CCCCCCc1ccc(C#CC#Cc2cn([C@H]3C[C@H](O)[C@@H](CO)O3)c(=O)[nH]c2=O)cc1 | 9.5 µM | 6.44 µM | 35 µM | > 20 µM | 100 µM | 3.7 | > 20 µM | 8.8 µM |  |  |  |  |
| COc1cc(C#CC#Cc2cn([C@H]3C[C@H](O)[C@@H](CO)O3)c(=O)[nH]c2=O)cc(OC)c1 | > 100 µM | 38.1 µM | > 100 µM | > 100 µM | > 100 µM |  | > 100 µM | 39 µM |  |  |  |  |
| O=c1[nH]c(=O)n([C@H]2C[C@H](O)[C@@H](CO)O2)cc1C#CC#Cc1ccccn1 | 20 µM | 2.06 µM | 1.5 µM | > 4 µM | > 20 µM |  | 49 µM | 5.1 µM |  |  |  |  |
| Nc1cccc(C#CC#Cc2cn([C@H]3C[C@H](O)[C@@H](CO)O3)c(=O)[nH]c2=O)c1 | > 100 µM |  | > 100 µM | > 100 µM | > 100 µM | 0.13 | > 100 µM | > 100 µM |  |  |  |  |
| Nc1ccc(C#CC#Cc2cn([C@H]3C[C@H](O)[C@@H](CO)O3)c(=O)[nH]c2=O)cc1 | > 100 µM |  | > 100 µM | > 100 µM | > 100 µM | 0.13 | > 100 µM | > 100 µM |  |  |  |  |
| O=c1[nH]c(=O)n([C@H]2C[C@H](O)[C@@H](CO)O2)cc1C#CC#Cc1ccc([N+](=O)[O-])cc1 | > 20 µM |  | 89 µM | > 20 µM | 100 µM | 0.9 | > 20 µM | > 20 µM |  |  |  |  |
| O=c1[nH]c(=O)n([C@H]2C[C@H](O)[C@@H](CO)O2)cc1C#CC#Cc1ccc(OC(F)(F)F)cc1 | > 4 µM | 1.08 µM | 55 µM | > 20 µM | 100 µM | 2.39 | > 20 µM | 0.9 µM | 14.5 µM | 20 µM | 10 µM | 14.5 µM |
| Cc1cc(C#CC#Cc2cn([C@H]3C[C@H](O)[C@@H](CO)O3)c(=O)[nH]c2=O)ccc1F | > 20 µM | 9.13 µM | 45 µM | > 20 µM | 100 µM |  | > 20 µM | 14 µM |  |  |  |  |
| CC(O)CC#CC#Cc1cn([C@H]2C[C@H](O)[C@@H](CO)O2)c(=O)[nH]c1=O (stereo partly drawn) | > 100 µM | 12.7 µM | 9.5 µM | > 100 µM | > 100 µM |  | > 100 µM | 20 µM |  |  |  |  |
| O=c1[nH]c(=O)n([C@H]2C[C@H](O)[C@@H](CO)O2)cc1C#CC#CCO | > 100 µM | 6.24 µM | > 100 µM | > 100 µM | > 100 µM | -1.45 | > 100 µM | 2.1 µM |  |  |  |  |
| O=c1[nH]c(=O)n([C@H]2C[C@H](O)[C@@H](CO)O2)cc1C#CC#CCC1CCCC1 | > 100 µM | 33.7 µM | 89 µM | > 100 µM | > 100 µM | 1.43 | > 100 µM | 42 µM |  |  |  |  |
| O=c1[nH]c(=O)n([C@H]2C[C@H](O)[C@@H](CO)O2)cc1C#CC#CC1CC1 | > 100 µM |  | > 100 µM | > 100 µM | > 100 µM |  | > 100 µM | > 100 µM |  |  |  |  |
| Nc1nc2c(ncn2COCCO)c(=O)[nH]1 [ACYCLOVIR] | 92 µM | 2.18 µM | 470 µM |  | > 300 µM |  |  |  |  |  |  |  |
| O=c1[nH]c(=O)n([C@H]2C[C@H](O)[C@@H](CO)O2)cc1/C=C/Br [BRIVUDINE] | 74 µM | 0.0075 µM | > 100 µM |  | > 150 µM |  |  | 0.0087 µM |  |  |  |  |
| Nc1ccn(C[C@@H](CO)OCP(=O)(O)O)c(=O)n1 [CIDOFOVIR] |  |  | 64 µM | 1.1 µM | > 350 µM |  |  |  |  |  |  |  |
| Nc1nc2c(ncn2COC(CO)CO)c(=O)[nH]1 [GANCICLOVIR] |  |  | 130 µM | 7.1 µM | > 350 µM |  | 7.5 µM |  |  |  |  |  |
